Experimental data as given in ChEMBL document CHEMBL4052595, “Application of Residual Dipolar Couplings and Selective Quantitative NOE to Establish the Structures of Tetranortriterpenoids from Xylocarpus rumphii” (J Nat Prod, 2017).
Active and inactive are the calls of the source.

How the values were obtained:
Format in all cases: functional, cell-based
SNB-75 = assay: Growth inhibition of human SNB75 cells at 10^-5 M incubated for 48 hrs by sulforhodamine B assay
Method in brief: (§1)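 Run in the NCI59 one-dose cell-line screen, with each compound tested at a single concentration of 1 × 10−5 M.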

NCI-H322M = assay: Growth inhibition of human NCI-H322M cells at 10^-5 M incubated for 48 hrs by sulforhodamine B assay; method in brief: as §1
HOP-62 = assay: Growth inhibition of human HOP62 cells at 10^-5 M incubated for 48 hrs by sulforhodamine B assay; method in brief: as §1
LOX IMVI = assay: Growth inhibition of human LOXIMVI cells at 10^-5 M incubated for 48 hrs by sulforhodamine B assay; method in brief: as §1
NCI-H226 = assay: Growth inhibition of human NCI-H226 cells at 10^-5 M incubated for 48 hrs by sulforhodamine B assay; method in brief: as §1
HCT-116 = assay: Growth inhibition of human HCT116 cells at 10^-5 M incubated for 48 hrs by sulforhodamine B assay; method in brief: as §1
SR = assay: Growth inhibition of human SR cells at 10^-5 M incubated for 48 hrs by sulforhodamine B assay; method in brief: as §1
M14 = assay: Growth inhibition of human M14 cells at 10^-5 M incubated for 48 hrs by sulforhodamine B assay; method in brief: as §1
A498 = assay: Growth inhibition of human A498 cells at 10^-5 M incubated for 48 hrs by sulforhodamine B assay; method in brief: as §1
HOP-92 = assay: Growth inhibition of human HOP92 cells at 10^-5 M incubated for 48 hrs by sulforhodamine B assay; method in brief: as §1
UO-31 = assay: Growth inhibition of human UO31 cells at 10^-5 M incubated for 48 hrs by sulforhodamine B assay
Method in brief: (§2)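 Tested at a single concentration of 1 × 10−5 M as part of the NCI59 cell-line one-dose screen.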

SK-OV-3 = assay: Growth inhibition of human SKOV3 cells at 10^-5 M incubated for 48 hrs by sulforhodamine B assay; method in brief: as §1
U-251 = assay: Growth inhibition of human U251 cells at 10^-5 M incubated for 48 hrs by sulforhodamine B assay; method in brief: as §2
OVCAR-4 = assay: Growth inhibition of human OVCAR4 cells at 10^-5 M incubated for 48 hrs by sulforhodamine B assay; method in brief: as §1
SF-539 = assay: Growth inhibition of human SF539 cells at 10^-5 M incubated for 48 hrs by sulforhodamine B assay; method in brief: as §1
KM12 = assay: Growth inhibition of human KM12 cells at 10^-5 M incubated for 48 hrs by sulforhodamine B assay; method in brief: as §1
UACC-62 = assay: Growth inhibition of human UACC62 cells at 10^-5 M incubated for 48 hrs by sulforhodamine B assay; method in brief: as §2
SF-295 = assay: Growth inhibition of human SF295 cells at 10^-5 M incubated for 48 hrs by sulforhodamine B assay; method in brief: as §1
NCI-H23 = assay: Growth inhibition of human NCI-H23 cells at 10^-5 M incubated for 48 hrs by sulforhodamine B assay; method in brief: as §1
CAKI-1 = assay: Growth inhibition of human Caki1 cells at 10^-5 M incubated for 48 hrs by sulforhodamine B assay; method in brief: as §1
COLO 205 = assay: Growth inhibition of human COLO205 cells at 10^-5 M incubated for 48 hrs by sulforhodamine B assay; method in brief: as §1
T47D = assay: Growth inhibition of human T47D cells at 10^-5 M incubated for 48 hrs by sulforhodamine B assay; method in brief: as §2
OVCAR-5 = assay: Growth inhibition of human OVCAR5 cells at 10^-5 M incubated for 48 hrs by sulforhodamine B assay; method in brief: as §1
NCI-H460 = assay: Growth inhibition of human NCI-H460 cells at 10^-5 M incubated for 48 hrs by sulforhodamine B assay; method in brief: as §1
OVCAR-8 = assay: Growth inhibition of human OVCAR8 cells at 10^-5 M incubated for 48 hrs by sulforhodamine B assay; method in brief: as §1
IGROV-1 = assay: Growth inhibition of human IGROV1 cells at 10^-5 M incubated for 48 hrs by sulforhodamine B assay; method in brief: as §1
HT-29 = assay: Growth inhibition of human HT-29 cells at 10^-5 M incubated for 48 hrs by sulforhodamine B assay; method in brief: as §1
BT-549 = assay: Growth inhibition of human BT549 cells at 10^-5 M incubated for 48 hrs by sulforhodamine B assay; method in brief: as §1
SK-MEL-5 = assay: Growth inhibition of human SK-MEL-5 cells at 10^-5 M incubated for 48 hrs by sulforhodamine B assay; method in brief: as §1
MDA-MB-231 = assay: Growth inhibition of human MDA-MB-231 cells at 10^-5 M incubated for 48 hrs by sulforhodamine B assay; method in brief: as §1
SK-MEL-2 = assay: Growth inhibition of human SK-MEL-2 cells at 10^-5 M incubated for 48 hrs by sulforhodamine B assay; method in brief: as §1
TK-10 = assay: Growth inhibition of human TK10 cells at 10^-5 M incubated for 48 hrs by sulforhodamine B assay; method in brief: as §2
MOLT-4 = assay: Growth inhibition of human MOLT4 cells at 10^-5 M incubated for 48 hrs by sulforhodamine B assay; method in brief: as §1
786-0 = assay: Growth inhibition of human 786-0 cells at 10^-5 M incubated for 48 hrs by sulforhodamine B assay; method in brief: as §1
HCC 2998 = assay: Growth inhibition of human HCC2998 cells at 10^-5 M incubated for 48 hrs by sulforhodamine B assay; method in brief: as §1
ACHN = assay: Growth inhibition of human ACHN cells at 10^-5 M incubated for 48 hrs by sulforhodamine B assay; method in brief: as §1
MCF7 = assay: Growth inhibition of human MCF7 cells at 10^-5 M incubated for 48 hrs by sulforhodamine B assay; method in brief: as §1
HCT-15 = assay: Growth inhibition of human HCT15 cells at 10^-5 M incubated for 48 hrs by sulforhodamine B assay; method in brief: as §1
RPMI-8226 = assay: Growth inhibition of human RPMI8226 cells at 10^-5 M incubated for 48 hrs by sulforhodamine B assay; method in brief: as §1
NCI/ADR-RES = assay: Growth inhibition of human NCI/ADR-RES cells at 10^-5 M incubated for 48 hrs by sulforhodamine B assay; method in brief: as §1
NCI-H522 = assay: Growth inhibition of human NCI-H522 cells at 10^-5 M incubated for 48 hrs by sulforhodamine B assay; method in brief: as §1
DU-145 = assay: Growth inhibition of human DU145 cells at 10^-5 M incubated for 48 hrs by sulforhodamine B assay; method in brief: as §1
RXF 393 = assay: Growth inhibition of human RXF393 cells at 10^-5 M incubated for 48 hrs by sulforhodamine B assay; method in brief: as §1
A549 = assay: Growth inhibition of human A549/ATCC cells at 10^-5 M incubated for 48 hrs by sulforhodamine B assay; method in brief: as §1
SN12C = assay: Growth inhibition of human SN12C cells at 10^-5 M incubated for 48 hrs by sulforhodamine B assay; method in brief: as §1
HL-60(TB) = assay: Growth inhibition of human HL-60(TB) cells at 10^-5 M incubated for 48 hrs by sulforhodamine B assay
Method in brief: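 Run in the NCI59 cell-line one-dose screen, with each compound tested at a single concentration of 1 × 10−5 M.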

MDA-MB-435 = assay: Growth inhibition of human MDA-MB-435 cells at 10^-5 M incubated for 48 hrs by sulforhodamine B assay; method in brief: as §1
SF-268 = assay: Growth inhibition of human SF268 cells at 10^-5 M incubated for 48 hrs by sulforhodamine B assay; method in brief: as §1
OVCAR-3 = assay: Growth inhibition of human OVCAR3 cells at 10^-5 M incubated for 48 hrs by sulforhodamine B assay; method in brief: as §1
SK-MEL-28 = assay: Growth inhibition of human SK-MEL-28 cells at 10^-5 M incubated for 48 hrs by sulforhodamine B assay; method in brief: as §1
CCRF-CEM = assay: Growth inhibition of human CCRF-CEM cells at 10^-5 M incubated for 48 hrs by sulforhodamine B assay; method in brief: as §1
EKVX = assay: Growth inhibition of human EKVX cells at 10^-5 M incubated for 48 hrs by sulforhodamine B assay; method in brief: as §1
SW-620 = assay: Growth inhibition of human SW620 cells at 10^-5 M incubated for 48 hrs by sulforhodamine B assay; method in brief: as §2
K562 = assay: Growth inhibition of human K562 cells at 10^-5 M incubated for 48 hrs by sulforhodamine B assay; method in brief: as §1
UACC-257 = assay: Growth inhibition of human UACC257 cells at 10^-5 M incubated for 48 hrs by sulforhodamine B assay; method in brief: as §2
PC-3 = assay: Growth inhibition of human PC3 cells at 10^-5 M incubated for 48 hrs by sulforhodamine B assay; method in brief: as §1
Hs-578T = assay: Growth inhibition of human Hs 578T cells at 10^-5 M incubated for 48 hrs by sulforhodamine B assay; method in brief: as §1
SNB-19 = assay: Growth inhibition of human SNB19 cells at 10^-5 M incubated for 48 hrs by sulforhodamine B assay; method in brief: as §1

Measured: growth inhibition (GI)

CC[C@H](C)C(=O)O[C@@H]1[C@@H]2[C@@H](OC(=O)C(C)C)[C@@]34O[C@]2(O)[C@@](C)([C@@H](CC(=O)OC)C1(C)C)[C@H]3CC[C@]1(C)C4=CC(=O)O[C@H]1C1=CC(O)OC1=O (stereo partly specified)
inactive: SNB-75 | NCI-H322M | HOP-62 | LOX IMVI | NCI-H226 | HCT-116 | SR | M14 | A498 | HOP-92 | UO-31 | SK-OV-3 | U-251 | OVCAR-4 | SF-539 | KM12 | UACC-62 | SF-295 | NCI-H23 | CAKI-1 | COLO 205 | T47D | OVCAR-5 | NCI-H460 | OVCAR-8 | IGROV-1 | HT-29 | BT-549 | SK-MEL-5 | MDA-MB-231 | SK-MEL-2 | TK-10 | MOLT-4 | 786-0 | HCC 2998 | ACHN | MCF7 | HCT-15 | RPMI-8226 | NCI/ADR-RES | NCI-H522 | DU-145 | RXF 393 | A549 | SN12C | HL-60(TB) | MDA-MB-435 | SF-268 | OVCAR-3 | SK-MEL-28 | CCRF-CEM | EKVX | SW-620 | K562 | UACC-257 | PC-3 | Hs-578T | SNB-19

COC(=O)C[C@H]1[C@@]2(C)C[C@@]34O[C@@]5(C)O[C@]6([C@@H]7CC(=O)O[C@@H](c8ccoc8)[C@]7(C)CC[C@]6(O5)[C@@]13C)[C@@H](OC(C)=O)[C@@]4(OC(C)=O)[C@H]2OC(C)=O
inactive: SNB-75 | NCI-H322M | HOP-62 | LOX IMVI | NCI-H226 | HCT-116 | SR | M14 | A498 | HOP-92 | UO-31 | SK-OV-3 | U-251 | OVCAR-4 | SF-539 | KM12 | UACC-62 | SF-295 | NCI-H23 | CAKI-1 | COLO 205 | T47D | OVCAR-5 | NCI-H460 | OVCAR-8 | IGROV-1 | HT-29 | BT-549 | SK-MEL-5 | MDA-MB-231 | SK-MEL-2 | TK-10 | MOLT-4 | 786-0 | HCC 2998 | ACHN | MCF7 | HCT-15 | RPMI-8226 | NCI/ADR-RES | NCI-H522 | DU-145 | RXF 393 | A549 | SN12C | HL-60(TB) | MDA-MB-435 | SF-268 | OVCAR-3 | SK-MEL-28 | CCRF-CEM | EKVX | SW-620 | K562 | UACC-257 | PC-3 | Hs-578T | SNB-19
